SMILES strings stand for the structures. The source made the active and inactive calls. The calls are words filed in the database; no cut-off is given here.

The text below walks through data of ChEMBL document CHEMBL1138264, “Aromatic lipoxin A4 and lipoxin B4 analogues display potent biological activities” (J Med Chem, 2007).

In assay [1] the test system is THP-1. Kind of assay: Increase in human THP1 cells mediated phagocytosis of apoptotic polymorphonuclear leukocytes at 0.1 pM to 1 nM after 15 mins. The class given is functional, cell-based. A digest of the protocol:
(§1)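 THP-1 cells differentiated with 100 nM PMA for 48 h (5 × 10^5 cells/well), pretreated 15 min at 37 °C, then co-incubated 2 h at 37 °C with 1 × 10^6 human PMNs made apoptotic by 20 h culture. Vehicle was 0.1% DMSO or ethanol. After cold PBS washes, myeloperoxidase staining; % THP-1 cells containing ≥1 PMN (≥400 cells, duplicate wells); n = 3.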

In assay [2] the test system is THP-1. As to the kind of experiment: Increase in human THP1 cells mediated phagocytosis of apoptotic polymorphonuclear leukocytes at 1 nM in presence of pan-FPR/ALXR antagonist Boc2. The class given is functional, cell-based. A digest of the protocol:
(§2)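 PMA-differentiated THP-1 cells given Boc2 (100 µM), with or without stimulus, for 15 min at 37 °C. Then co-incubated 2 h with apoptotic human PMNs. Phagocytosis scored by myeloperoxidase staining as % THP-1 cells containing PMNs; mean ± SEM, n = 3, compared with no Boc2.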

The subject of assay [3] is THP-1. As to the kind of experiment: Increase in human THP1 cells mediated phagocytosis of apoptotic polymorphonuclear leukocytes at 0.01 pM to 1 nM after 15 mins. Format: functional, cell-based. In outline: as §1
The subject of assay [4] is THP-1. Kind of assay: Induction of F-actin rearrangement in human THP1 cells at 1 nM after 15 mins. The class given is functional, cell-based. A digest of the protocol:
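PMA-differentiated THP-1 cells (1 × 10^6/well) on glass coverslips, exposed to stimulus at 1 nM for 15 min. Fixed in 3.8% paraformaldehyde, permeabilized with 0.1% Triton X-100, stained with 0.33 µmol/L Oregon Green-phalloidin for 30 min. F-actin localization imaged by fluorescence microscopy (×100 oil objective); three independent experiments.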

Assay [5] relates to THP-1. As to the kind of experiment: Increase in human THP1 cells mediated phagocytosis of apoptotic polymorphonuclear leukocytes at 10 pM after 15 mins. Format: functional, cell-based. In outline: as §1
The subject of assay [6] is THP-1. As to the kind of experiment: Increase in human THP1 cells mediated phagocytosis of apoptotic polymorphonuclear leukocytes at 0.01 pM after 15 mins. The class given is functional, cell-based. In outline:
as §1

The test system of assay [7] is THP-1. Kind of assay: Increase in human THP1 cells adherence to laminin after 30 mins. The class given is functional, cell-based. In outline: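 THP-1 cells loaded with 1 µM BCECF-AM for 20 min at 37 °C, then resuspended at 3.3 × 10^6/mL in PBS2+ with 0.1% BSA. Cells settled 10 min on laminin-coated wells, then given agonist or vehicle for 30 min at 37 °C. Washed, lysed in NaOH/SDS, fluorescence read. Percent adherence above vehicle; three experiments, each in triplicate.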

In assay [8] the test system is THP-1. Kind of assay: Increase in human THP1 cells mediated phagocytosis of apoptotic polymorphonuclear leukocytes at 1 pM in presence of pan-FPR/ALXR antagonist Boc2. Format: functional, cell-based. In outline:
as §2

Another assay has as its system Mus musculus. Kind of assay: Decrease in zymosan-induced neutrophil accumulation in mouse model of peritonitis at 50 ug/kg, iv. Format: functional, organism-based. A digest of the protocol: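 Zymosan A peritonitis in mice: analogue at 0.5-50 µg/kg given intravenously (vehicle n = 15; n = 6 per dose group), followed 5 min later by i.p. zymosan A, 1 mg in 0.5 mL sterile PBS. Peritoneal lavage at 4 h with PBS/3 mM EDTA/heparin. Cells Fc-blocked, stained with PE anti-Gr-1 and counted as neutrophils (Gr-1+). Mean ± SEM versus vehicle.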

Assay [9] concerns THP-1. As to the kind of experiment: Increase in human THP1 cells mediated phagocytosis of apoptotic polymorphonuclear leukocytes at 1 nM after 15 mins. Format: functional, cell-based. In outline: as §1

Regarding `CCCCC[C@H](O)/C=C/C=C\C=C\C=C\[C@@H](O)[C@@H](O)CCCC(=O)O`, the result in the assay with THP-1 [1] was Active. The result in the assay on THP-1 [2] was inactive.

Turning to `CCCCC[C@H](O)c1ccccc1/C=C/[C@@H](O)[C@@H](O)CCCC(=O)O`, the outcome in the assay on THP-1 [3] was inactive.

`CCCCC[C@H](O)[C@H](O)/C=C/c1ccccc1[C@@H](O)CCCC(=O)OC(C)(C)C`: the result with THP-1 [4] and in the assay with THP-1 [5] was Active.

For `CCCCC[C@@H](O)c1ccccc1/C=C/[C@@H](O)[C@@H](O)CCCC(=O)OC`, the outcome in the assay with THP-1 [1], in the assay on THP-1 [4], in the assay on THP-1 [7] and in the assay with Mus musculus was Active. Further, the result in the assay with THP-1 [6] and in the assay with THP-1 [8] was inactive.

As to `CCCCC[C@H](O)c1ccccc1/C=C/[C@@H](O)[C@@H](O)CCCC(=O)OC`, the outcome in the assay on THP-1 [9], with THP-1 [4] and in the assay with THP-1 [7] was Active. Further, in the assay on THP-1 [2], the outcome was inactive.

`CCCCC[C@@H](O)c1ccccc1/C=C/[C@@H](O)[C@@H](O)CCCC(=O)O`: the outcome in the assay on THP-1 [3] was inactive.
